Results of several laboratories.
Each line is one published result; the experiments were not run side by side.
Cell line: HCT-116
Observed: cell growth or viability

| SMILES | method | time | IC50 |
| --- | --- | --- | --- |
| O=C1CS/C(=N\c2ccccc2Cl)N1c1nnc(-c2ccc(C(F)(F)F)cc2/N=C2\SCC(=O)N2c2ccccc2Cl)s1 | MTT |  | 57.9 µM |
| O=P1(C2CCCCC2)CCCCC1 | MTT | 72 h | 13.8 µM |
| Cc1nnc(-c2nn(Cc3ccc(Cl)cc3Cl)c3ccccc23)o1 |  | 48 h | 48.4 µM |
| FC(F)(F)c1cc(OCc2cc(-c3ccc(Cl)cc3Cl)no2)c2ccccc2n1 | MTS | 72 h | > 100 µM |
| O=C(CSc1nc2ccccc2s1)N/N=C/c1ccc(OCC(=O)Nc2cccc(Br)c2)cc1 | MTS | 72 h | > 100 µM |
| Cc1cc2c(C(N)=O)nccc2n1-c1nc2c(c(NCc3ccccc3)n1)CCCN2 | ATP luminescence | 72 h | 2.3 µM |
| CCc1ccc(N=C2C(=O)N(Cc3ccccc3)c3ccccc32)cc1 | MTT | 48 h | 0.9 µM |
| Fc1ccc2c(-c3nnc(Cc4ccccc4)s3)nn(Cc3ccc(Cl)cc3Cl)c2c1 |  | 48 h | 85.1 µM |
| O=[N+]([O-])c1ccc(O)c(C=NNc2ccc(C(F)(F)F)cc2)c1 | MTT | 24 h | 11.3 µM |
| O=[N+]([O-])c1ccc(NC(=S)N/N=C/c2cccc3cc4ccccc4nc23)cc1 | MTT | 48 h | > 50 µM |
| FC(F)(F)c1ccc(-c2cc(COc3cc(C(F)(F)F)nc4ccccc34)on2)cc1 | MTS | 72 h | > 100 µM |
| CC(=O)O[C@@H]1[C@@H](OC(C)=O)[C@H](OC(C)=O)CO[C@H]1n1cc(Cn2c(C(=O)/C=C/c3ccc(F)cc3)nc3ccccc32)nn1 | LDH | 48 h | 9.97 µM |
| O=C(C=Cc1ccc(OCCCCOc2ccc(C=CC(=O)c3cccs3)cc2)cc1)c1cccs1 | MTT | 48 h | 278 µM |
| COc1ccc2c(-c3ncc(-c4ccccc4)o3)nn(Cc3ccccc3)c2c1 |  | 48 h | 80.9 µM |
| COc1cccc2c1C(=O)c1c(O)c3c(c(O)c1C2=O)C[C@@](O)(C(=O)CO)C[C@@H]3O[C@H]1C[C@H](N)[C@H](O)[C@H](C)O1 | MTT | 72 h | 0.2 µM |
| O=C(CSc1nc2ccccc2s1)N/N=C/c1ccc(OCC(=O)Nc2ccc(Br)cc2)cc1 | MTS | 72 h | > 100 µM |
| COc1cccc(-c2cc(NCc3ccc4c(c3)OCO4)nc(N)n2)c1 |  | 72 h | 0.347 µM |
| O=C1Nc2ccccc2C1=Nc1ccccc1Br | MTT | 48 h | > 100 µM |
| CONC(=O)Cc1c(C)n(-c2nc3c(c(NCc4ccccc4)n2)CCCN3)c2ccccc12 | ATP luminescence | 72 h | 4.2 µM |

| SMILES | method | time | IC50 |
| --- | --- | --- | --- |
| COc1cccc2c1C(=O)c1c(O)c3c(c(O)c1C2=O)C[C@@](O)(C(=O)CO)C[C@@H]3O[C@H]1C[C@H](N)[C@H](O)[C@H](C)O1 | MTT | 24 h | 1.06 µM |
| Cc1cc(NS(=O)(=O)c2ccc(NC(=O)/C(C#N)=C/c3cccnc3)cc2)no1 | MTT | 48 h | > 200 µM |
| COc1cc([C@@H]2c3cc4c(cc3[C@@H](O[C@@H]3O[C@@H]5CO[C@@H](C)O[C@H]5[C@H](O)[C@H]3O)[C@H]3COC(=O)[C@H]23)OCO4)cc(OC)c1O | MTS | 72 h | 0.59 µM |
| CNC(=S)N/N=C/c1cccc2cc3ccccc3nc12 | MTT | 48 h | 21.8 µM |
| OCn1cncn1 | MTT | 24 h | 48.8 µM |
| COc1ccc(N=C2SCC(=O)N2c2nnc(-c3ccc(C(F)(F)F)cc3N=C3SCC(=O)N3c3ccc(OC)cc3)s2)cc1 | MTT |  | 65.2 µM |
| COc1ccc(NC(=S)N/N=C/c2cccc3cc4ccccc4nc23)cc1 | MTT | 48 h | > 50 µM |
| CC(C)c1ccc(/C=C2\NC(=S)N(c3ccccc3)C2=O)cc1 | MTT |  | 63.2 µg/mL |
| O=[N+]([O-])c1cc(Br)c(O)c(C=NNc2ccc(C(F)(F)F)cc2)c1 | MTT | 24 h | 9.42 µM |
| O=C1CSC(=Nc2cc([N+](=O)[O-])ccc2[N+](=O)[O-])N1c1nnc(-c2ccc(C(F)(F)F)cc2N=C2SCC(=O)N2c2cc([N+](=O)[O-])ccc2[N+](=O)[O-])s1 | MTT |  | 80.9 µM |
| Cc1c2c(nn1C)CSCc1cc(n(C)n1)CSc1cc(c3ccccc3c1)OCCCc1c(C(=O)O)n(C)c3c-2c(Cl)ccc13 | CCK-8 |  | 25 µM |
| O=C(O)c1nn(Cc2ccc(Cl)cc2Cl)c2ccccc12 |  | 48 h | 247 µM |
| O=C1CS/C(=N\c2cc(C(F)(F)F)ccc2-c2nnc(N3C(=O)CS/C3=N\c3ccc(F)cc3)s2)N1c1ccc(F)cc1 | MTT |  | 21.2 µM |
| O=[N+]([O-])c1ccc(O)c(C=NNc2ccc(Cl)cc2)c1 | MTT | 24 h | 11 µM |
| COc1cccc2c1C(=O)c1c(O)c3c(c(O)c1C2=O)C[C@@](O)(C(=O)CO)C[C@@H]3O[C@H]1C[C@H](N)[C@H](O)[C@H](C)O1 | MTT |  | 41.2 µM |
| Cc1cccc(N=C2C(=O)Nc3ccccc32)c1 | MTT | 48 h | > 100 µM |
| COc1ccc(N(Cc2nc(-c3ccc(F)cc3)cs2)C(=O)CCCCCC(=O)NO)cc1 | MTT | 72 h | 3.2 µM |
| N/C(=N\O)c1ccc(-c2cc(CNc3cccc4cccnc34)on2)cc1 | MTS | 72 h | > 100 µM |
| COc1cccc2c1C(=O)c1c(O)c3c(c(O)c1C2=O)C[C@@](O)(C(=O)CO)C[C@@H]3O[C@H]1C[C@H](N)[C@H](O)[C@H](C)O1 | LDH | 48 h | 8.12 µM |

| SMILES | method | time | IC50 |
| --- | --- | --- | --- |
| Cc1cc2c(C(N)=O)cccc2n1-c1nc2c(c(NCc3ccccc3O)n1)CCCN2 | ATP luminescence | 72 h | 5 µM |
| Fc1ccc2c(-c3nnc(Cc4ccccc4)s3)nn(Cc3ccccc3)c2c1 |  | 48 h | 73.9 µM |
| CC(C)c1ccc(/C=C2\N=C(SCC(=O)O)N(c3ccccc3)C2=O)cc1 | MTT |  | 44.3 µg/mL |
| Cc1cc(C)n(Cn2cnc3ccccc32)n1 | MTT | 24 h | 70.2 µM |
| O=C(C=Cc1cccs1)c1ccc(OCCCCOc2ccc(C(=O)C=Cc3cccs3)cc2)cc1 | MTT | 48 h | 356 µM |
| Cc1cc(NS(=O)(=O)c2ccc(NC(=O)/C(C#N)=C/c3ccc(N4CCCCC4)cc3)cc2)no1 | MTT | 48 h | 14.5 µM |
| O=c1cc(OCc2cc(-c3ccccc3)no2)c2ccccc2o1 | MTS | 72 h | > 100 µM |
| Cc1cccc(NC(=O)Cn2cc(COc3ncnc4[nH]cnc34)nn2)c1 | MTT |  | 55.3 µM |
| CC(C)c1cccc(C(C)C)c1N=C1C(=O)N(Cc2cccc(Cl)c2)c2ccccc21 | MTT | 48 h | 22.4 µM |
| Fc1ccc2c(-c3nnc(Cc4ccccc4)[nH]3)nn(Cc3ccc(Cl)cc3Cl)c2c1 |  | 48 h | 22 µM |
| O=C1C(=Nc2cccc(Cl)c2)c2ccccc2N1Cc1ccc([N+](=O)[O-])cc1 | MTT | 48 h | 0.84 µM |
| N#Cc1ccc(-c2cc(COc3cc(C(F)(F)F)nc4ccccc34)on2)cc1 | MTS | 72 h | > 100 µM |
| COc1cc(N=C2C(=O)Nc3ccccc32)cc(OC)c1 | MTT | 48 h | 24.4 µM |
| Cc1cc2c(C(=O)O)cccc2n1-c1nc2c(c(NCc3ccccc3)n1)CCCN2 | ATP luminescence | 72 h | 0.4 µM |
| CC(C)c1cccc(C(C)C)c1N=C1C(=O)N(Cc2ccccc2)c2ccccc21 | MTT | 48 h | 11.7 µM |
| CC(=O)O[C@@H]1[C@@H](OC(C)=O)[C@H](OC(C)=O)CO[C@H]1n1cc(Cn2c(C(C)=O)nc3ccccc32)nn1 | LDH | 48 h | 7.74 µM |
| O=C1C(=Nc2ccc(Cl)cc2)c2ccccc2N1Cc1ccc(Br)cc1 | MTT | 48 h | 21.4 µM |
| OCn1ccnc1 | MTT | 24 h | 10.7 µM |
